Measurements reported in ChEMBL document CHEMBL4011621, “A Novel Series of Highly Potent Small Molecule Inhibitors of Rhinovirus Replication” (J Med Chem, 2017).

Test system: not listed separately
Experiment: Cytotoxicity against human H1HeLa cells assessed as decrease in cell viability after 3 days by MTT assay
Type: cell-based, H1-HeLa
Settings: not given

Row | Structure (SMILES) | CC50 at 72 h
1 | CNC(=O)c1cc(Oc2ccc3c(C)c(C(=O)OC(C)C)n(C)c3c2)ccn1 | 11.2 µM
2 | CCOC(=O)c1ccc2cc(Oc3ccnc(C(=O)NC)c3)ccc2c1 | 35.3 µM
3 | CCOC(=O)c1sc2cc(Oc3cccc(C(=O)NC)c3)ccc2c1C | 5.1 µM
4 | CNC(=O)c1cc(Oc2ccc3c(C)c(C(=O)OC)sc3c2)ccn1 | 10.8 µM
5 | CCOC(=O)c1sc2cc(Oc3ccnc(C(=O)NC)c3)ccc2c1C#N | > 100 µM
6 | CCOC(=O)c1ccc2ccc(Oc3ccnc(C(=O)NC)c3)cc2n1 | > 100 µM
7 | CNC(=O)c1cc(Oc2ccc3cc(C(=O)OC(C)C)n(C)c3c2)ccn1 | 10.3 µM
8 | CNC(=O)c1cc(Oc2ccc3ccc(C(=O)OC)cc3c2)ccn1 | 53.5 µM
9 | CNC(=O)c1cc(Oc2ccc3cc(C(=O)OC(C)C)sc3c2)ccn1 | 45.7 µM

Test system: not listed separately
Experiment: Selectivity index, ratio of CC50 for human H1HeLa cells to EC50 for Human rhinovirus A21 infected in human H1HeLa cells
Type: toxicity, cell-based
Settings: read-out: Ratio CC50/EC50
Outline: (§1)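 H1HeLa cells plated 2 d ahead; virus plus compound (equal volumes) incubated 33 °C, 3 d, CO2. MTT 1 h at 37 °C, A540/A690. Survival scaled between uninfected untreated (100%) and virus-only (0%) wells to give EC50. CC50 = 50% cell death by MTT in H1HeLa. SI = CC50/EC50; at least three independent experiments.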

Row | Structure (SMILES) | selectivity ratio
10 | CNC(=O)c1cc(Oc2ccc3c(C)c(C(=O)OC(C)C)n(C)c3c2)ccn1 | 86
11 | CCOC(=O)c1ccc2cc(Oc3ccnc(C(=O)NC)c3)ccc2c1 | 390
12 | CCOC(=O)c1sc2cc(Oc3cccc(C(=O)NC)c3)ccc2c1C | 60
13 | CNC(=O)c1cc(Oc2ccc3c(C)c(C(=O)OC)sc3c2)ccn1 | 43
14 | CCOC(=O)c1sc2cc(Oc3ccnc(C(=O)NC)c3)ccc2c1C#N | > 4.8
15 | CCOC(=O)c1ccc2ccc(Oc3ccnc(C(=O)NC)c3)cc2n1 | > 2.3
16 | CNC(=O)c1cc(Oc2ccc3cc(C(=O)OC(C)C)n(C)c3c2)ccn1 | 160
17 | CNC(=O)c1cc(Oc2ccc3ccc(C(=O)OC)cc3c2)ccn1 | 27
18 | CNC(=O)c1cc(Oc2ccc3cc(C(=O)OC(C)C)sc3c2)ccn1 | 31

Test system: not listed separately
Experiment: Cytotoxicity aganist human HeLa cells assessed as decrease in cell viability after 2 days by MTT assay
Type: cell-based
Settings: not given

Row | Structure (SMILES) | CC50 at 48 h
19 | CNC(=O)c1cc(Oc2ccc3c(C)c(C(=O)OC(C)C)n(C)c3c2)ccn1 | 8.5 µM
20 | CCOC(=O)c1ccc2cc(Oc3ccnc(C(=O)NC)c3)ccc2c1 | 34.1 µM
21 | CCOC(=O)c1sc2cc(Oc3cccc(C(=O)NC)c3)ccc2c1C | 7.7 µM
22 | CNC(=O)c1cc(Oc2ccc3c(C)c(C(=O)OC)sc3c2)ccn1 | 15.7 µM
23 | CCOC(=O)c1sc2cc(Oc3ccnc(C(=O)NC)c3)ccc2c1C#N | > 100 µM
24 | CCOC(=O)c1ccc2ccc(Oc3ccnc(C(=O)NC)c3)cc2n1 | > 100 µM
25 | CNC(=O)c1cc(Oc2ccc3cc(C(=O)OC(C)C)n(C)c3c2)ccn1 | 46.1 µM
26 | CNC(=O)c1cc(Oc2ccc3ccc(C(=O)OC)cc3c2)ccn1 | 33.8 µM
27 | CNC(=O)c1cc(Oc2ccc3cc(C(=O)OC(C)C)sc3c2)ccn1 | 45 µM

Test system: not listed separately
Experiment: Selectivity index, ratio of CC50 for human HeLa cells to EC50 for human poliovirus 3 infected in human HeLa cells
Type: toxicity, cell-based
Settings: read-out: Ratio CC50/EC50
Outline: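 SI = CC50/EC50 in HeLa cells. CC50 = 50% cell death by MTT. EC50 = 50% inhibition of PV3 CPE by MTT after 2 d at 37 °C, survival scaled to uninfected (100%) and virus-only (0%) wells. At least three independent experiments.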

Row | Structure (SMILES) | selectivity ratio
28 | CNC(=O)c1cc(Oc2ccc3c(C)c(C(=O)OC(C)C)n(C)c3c2)ccn1 | 120
29 | CCOC(=O)c1ccc2cc(Oc3ccnc(C(=O)NC)c3)ccc2c1 | 83
30 | CCOC(=O)c1sc2cc(Oc3cccc(C(=O)NC)c3)ccc2c1C | 20
31 | CNC(=O)c1cc(Oc2ccc3c(C)c(C(=O)OC)sc3c2)ccn1 | 180
32 | CCOC(=O)c1sc2cc(Oc3ccnc(C(=O)NC)c3)ccc2c1C#N | > 1.8
33 | CCOC(=O)c1ccc2ccc(Oc3ccnc(C(=O)NC)c3)cc2n1 | > 53
34 | CNC(=O)c1cc(Oc2ccc3cc(C(=O)OC(C)C)n(C)c3c2)ccn1 | 5.1
35 | CNC(=O)c1cc(Oc2ccc3ccc(C(=O)OC)cc3c2)ccn1 | 770
36 | CNC(=O)c1cc(Oc2ccc3cc(C(=O)OC(C)C)sc3c2)ccn1 | 7

Test system: rhinovirus A21
Experiment: Antiviral activity against Human rhinovirus A21 infected in human H1HeLa cells assessed as protection against virus induced cytopathic effect after 3 days by MTT assay
Type: functional, cell-based
Settings: Rhinovirus A, H1-HeLa, 72 h
Outline: (§2)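 CPE-reduction assay in H1HeLa cells plated 2 d before. Equal volumes of virus and compound were added and held at 33 °C for 3 d under CO2. Supernatant was removed, then MTT was added for 1 h at 37 °C. Formazan was dissolved and read at 540 nm against a 690 nm reference. Survival was scaled between uninfected untreated wells (100%) and virus-only wells (0%); mean ± SD, three experiments.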

Row | Structure (SMILES) | EC50
37 | CNC(=O)c1cc(Oc2ccc3c(C)c(C(=O)OC(C)C)n(C)c3c2)ccn1 | 0.13 µM
38 | CCOC(=O)c1ccc2cc(Oc3ccnc(C(=O)NC)c3)ccc2c1 | 0.091 µM
39 | CCOC(=O)c1sc2cc(Oc3cccc(C(=O)NC)c3)ccc2c1C | 0.085 µM
40 | CNC(=O)c1cc(Oc2ccc3c(C)c(C(=O)OC)sc3c2)ccn1 | 0.25 µM
41 | CCOC(=O)c1sc2cc(Oc3ccnc(C(=O)NC)c3)ccc2c1C#N | 20.7 µM
42 | CCOC(=O)c1ccc2ccc(Oc3ccnc(C(=O)NC)c3)cc2n1 | 44.3 µM
43 | CNC(=O)c1cc(Oc2ccc3cc(C(=O)OC(C)C)n(C)c3c2)ccn1 | 0.064 µM
44 | CNC(=O)c1cc(Oc2ccc3ccc(C(=O)OC)cc3c2)ccn1 | 2 µM
45 | CNC(=O)c1cc(Oc2ccc3cc(C(=O)OC(C)C)sc3c2)ccn1 | 1.5 µM

Test system: rhinovirus B14
Experiment: Antiviral activity against Human rhinovirus B14 infected in human H1HeLa cells assessed as protection against virus induced cytopathic effect after 3 days by MTT assay
Type: functional, cell-based
Settings: Rhinovirus B, H1-HeLa, 72 h

Row | Structure (SMILES) | EC50
46 | CNC(=O)c1cc(Oc2ccc3c(C)c(C(=O)OC(C)C)n(C)c3c2)ccn1 | 1.9 µM
47 | CCOC(=O)c1ccc2cc(Oc3ccnc(C(=O)NC)c3)ccc2c1 | 2.1 µM
48 | CCOC(=O)c1sc2cc(Oc3cccc(C(=O)NC)c3)ccc2c1C | 3.4 µM
49 | CNC(=O)c1cc(Oc2ccc3c(C)c(C(=O)OC)sc3c2)ccn1 | 2 µM
50 | CCOC(=O)c1sc2cc(Oc3ccnc(C(=O)NC)c3)ccc2c1C#N | 82.5 µM
51 | CCOC(=O)c1ccc2ccc(Oc3ccnc(C(=O)NC)c3)cc2n1 | 56.6 µM
52 | CNC(=O)c1cc(Oc2ccc3cc(C(=O)OC(C)C)n(C)c3c2)ccn1 | 0.82 µM
53 | CNC(=O)c1cc(Oc2ccc3ccc(C(=O)OC)cc3c2)ccn1 | 11 µM
54 | CNC(=O)c1cc(Oc2ccc3cc(C(=O)OC(C)C)sc3c2)ccn1 | 1.7 µM

Test system: Poliovirus 3
Experiment: Antiviral activity against Human poliovirus 3 infected in human HeLa cells assessed as protection against virus induced cytopathic effect after 2 days by MTT assay
Type: functional, cell-based
Settings: Enterovirus C, 48 h
Outline: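 HeLa cells; MTT-based CPE reduction. Virus and compound added in equal volumes, incubated 37 °C for 2 d in CO2. Supernatant removed, MTT 1 h at 37 °C, formazan dissolved, absorbance 540 nm (690 nm reference). Uninfected untreated wells = 100% survival, virus-only = 0%. EC50 = 50% inhibition; means ± SD, three experiments.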

Row | Structure (SMILES) | EC50
55 | CNC(=O)c1cc(Oc2ccc3c(C)c(C(=O)OC(C)C)n(C)c3c2)ccn1 | 0.071 µM
56 | CCOC(=O)c1ccc2cc(Oc3ccnc(C(=O)NC)c3)ccc2c1 | 0.41 µM
57 | CCOC(=O)c1sc2cc(Oc3cccc(C(=O)NC)c3)ccc2c1C | 0.38 µM
58 | CNC(=O)c1cc(Oc2ccc3c(C)c(C(=O)OC)sc3c2)ccn1 | 0.087 µM
59 | CCOC(=O)c1sc2cc(Oc3ccnc(C(=O)NC)c3)ccc2c1C#N | 55.4 µM
60 | CCOC(=O)c1ccc2ccc(Oc3ccnc(C(=O)NC)c3)cc2n1 | 1.9 µM
61 | CNC(=O)c1cc(Oc2ccc3cc(C(=O)OC(C)C)n(C)c3c2)ccn1 | 9.1 µM
62 | CNC(=O)c1cc(Oc2ccc3ccc(C(=O)OC)cc3c2)ccn1 | 0.044 µM
63 | CNC(=O)c1cc(Oc2ccc3cc(C(=O)OC(C)C)sc3c2)ccn1 | 6.4 µM

Test system: not listed separately
Experiment: Selectivity index, ratio of CC50 for human H1HeLa cells to EC50 for Human rhinovirus B14 infected in human H1HeLa cells
Type: toxicity, cell-based
Settings: read-out: Ratio CC50/EC50
Outline: as §1

Row | Structure (SMILES) | selectivity ratio
64 | CNC(=O)c1cc(Oc2ccc3c(C)c(C(=O)OC(C)C)n(C)c3c2)ccn1 | 5.9
65 | CCOC(=O)c1ccc2cc(Oc3ccnc(C(=O)NC)c3)ccc2c1 | 17
66 | CCOC(=O)c1sc2cc(Oc3cccc(C(=O)NC)c3)ccc2c1C | 1.5
67 | CNC(=O)c1cc(Oc2ccc3c(C)c(C(=O)OC)sc3c2)ccn1 | 5.4
68 | CCOC(=O)c1sc2cc(Oc3ccnc(C(=O)NC)c3)ccc2c1C#N | > 1.2
69 | CCOC(=O)c1ccc2ccc(Oc3ccnc(C(=O)NC)c3)cc2n1 | > 1.8
70 | CNC(=O)c1cc(Oc2ccc3cc(C(=O)OC(C)C)n(C)c3c2)ccn1 | 13
71 | CNC(=O)c1cc(Oc2ccc3ccc(C(=O)OC)cc3c2)ccn1 | 4.9
72 | CNC(=O)c1cc(Oc2ccc3cc(C(=O)OC(C)C)sc3c2)ccn1 | 27

Test system: not listed separately
Experiment: Antiviral activity against Human rhinovirus A71 infected in human H1HeLa cells assessed as protection against virus induced cytopathic effect after 3 days by MTT assay
Type: functional, cell-based
Settings: Rhinovirus A, H1-HeLa, 72 h
Outline: as §2

Row | Structure (SMILES) | EC50
73 | CNC(=O)c1cc(Oc2ccc3c(C)c(C(=O)OC(C)C)n(C)c3c2)ccn1 | 0.06 µM
74 | CCOC(=O)c1ccc2cc(Oc3ccnc(C(=O)NC)c3)ccc2c1 | 0.0035 µM
75 | CCOC(=O)c1sc2cc(Oc3cccc(C(=O)NC)c3)ccc2c1C | 0.15 µM
76 | CNC(=O)c1cc(Oc2ccc3c(C)c(C(=O)OC)sc3c2)ccn1 | 1.6 µM
77 | CCOC(=O)c1sc2cc(Oc3ccnc(C(=O)NC)c3)ccc2c1C#N | 0.54 µM
78 | CCOC(=O)c1ccc2ccc(Oc3ccnc(C(=O)NC)c3)cc2n1 | 1.3 µM
79 | CNC(=O)c1cc(Oc2ccc3cc(C(=O)OC(C)C)n(C)c3c2)ccn1 | 0.0071 µM
80 | CNC(=O)c1cc(Oc2ccc3ccc(C(=O)OC)cc3c2)ccn1 | 1.6 µM
81 | CNC(=O)c1cc(Oc2ccc3cc(C(=O)OC(C)C)sc3c2)ccn1 | 0.013 µM

Test system: not listed separately
Experiment: Selectivity index, ratio of CC50 for human H1HeLa cells to EC50 for Human rhinovirus A71 infected in human H1HeLa cells
Type: toxicity, cell-based
Settings: read-out: Ratio CC50/EC50
Outline: as §1

Row | Structure (SMILES) | selectivity ratio
82 | CNC(=O)c1cc(Oc2ccc3c(C)c(C(=O)OC(C)C)n(C)c3c2)ccn1 | 190
83 | CCOC(=O)c1ccc2cc(Oc3ccnc(C(=O)NC)c3)ccc2c1 | 10000
84 | CCOC(=O)c1sc2cc(Oc3cccc(C(=O)NC)c3)ccc2c1C | 34
85 | CNC(=O)c1cc(Oc2ccc3c(C)c(C(=O)OC)sc3c2)ccn1 | 6.8
86 | CCOC(=O)c1sc2cc(Oc3ccnc(C(=O)NC)c3)ccc2c1C#N | > 190
87 | CCOC(=O)c1ccc2ccc(Oc3ccnc(C(=O)NC)c3)cc2n1 | > 77
88 | CNC(=O)c1cc(Oc2ccc3cc(C(=O)OC(C)C)n(C)c3c2)ccn1 | 1500
89 | CNC(=O)c1cc(Oc2ccc3ccc(C(=O)OC)cc3c2)ccn1 | 33
90 | CNC(=O)c1cc(Oc2ccc3cc(C(=O)OC(C)C)sc3c2)ccn1 | 3500
